According to ChEMBL document CHEMBL5724801, “EUbOPEN Chemogenomics Library - Multiplex” (2024):
Where “and” joins values, the source holds several entries; their conditions need not be identical. Equal entries are not always repeated.

How the values were obtained:
[1] = tested on: HEK-293T; assay: Multiplex assay against HEK293T; assay type: toxicity, cell-based; conditions: human
In short: (§1)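 Live cells carried four stains from seeding: Hoechst33342, BioTracker Green Microtubule Cytoskeleton Dye, MitoTracker Red and Annexin V Alexa Fluor 680. They were imaged on a CQ1 microscope at 37°C and 5% CO2 after compound addition. Using CellPathfinder machine-learning gating, cells were split into Hoechst high-intensity objects or normal cells, normal cells into healthy, pyknosed or fragmented nuclei, and pyknosed cells into mitotic or apoptotic; tubulin, mitochondrial-mass and membrane-permeability phenotypes are per cents of healthy-nucleus cells.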

[2] = tested on: Fibroblast; assay: Multiplex assay against human fibroblast; assay type: toxicity, cell-based; in short: as §1
[3] = 12 h, 1 µM, compound concentration 1 uM
[4] = 12 h, 10 µM, compound concentration 10 uM
[5] = 24 h, 1 µM, compound concentration 1 uM
[6] = 24 h, 10 µM, compound concentration 10 uM
[7] = 48 h, 1 µM, compound concentration 1 uM
[8] = 48 h, 10 µM, compound concentration 10 uM

Cc1noc(C)c1-c1cnc2c(-c3ccc(C(=O)O)cc3)cn([C@@H](C)c3ccccn3)c2c1 [PLX-51107]
Population Apoptotic (%) [1, 3]: 5.67% and 10.17%
Population Fragmented Nuclei (%) [1, 3]: 1.66% and 3.31%
Population Hoechst High Intensity Objects (%) [1, 3]: 0%
Population Membrane Permeable-Phenotype (%) [1, 3]: 0% and 7.14%
Population Mitotic Cells (%) [1, 3]: 94.33% and 89.83%
Population Normal (%) [1, 3]: 100%
Population Pyknosed Nuclei (%) [1, 3]: 40.33% and 78.15%
Population Tubulin-Different-Phenotype (%) [1, 3]: 2.51% and 7.14%
Population Apoptotic (%) [1, 4]: 13.75% and 7.84%
Population Healthy Nuclei (%) [1, 4]: 45.95% and 25.98%
Population Hoechst High Intensity Objects (%) [1, 4]: 0%
Population Membrane Permeable-Phenotype (%) [1, 4]: 0%
Population Mitotic Cells (%) [1, 4]: 86.25% and 92.16%
Population Normal (%) [1, 4]: 100%
Population Pyknosed Nuclei (%) [1, 4]: 51.78% and 54.45%
Population Tubulin-Different-Phenotype (%) [1, 4]: 4.23% and 5.48%
Total Cell Count [1, 4]: 309 and 281
Population Apoptotic (%) [1, 5]: 9.2% and 11.02%
Population Fragmented Nuclei (%) [1, 5]: 1.19% and 0.87%
Population Healthy Nuclei (%) [1, 5]: 75.73% and 43.91%
Population Hoechst High Intensity Objects (%) [1, 5]: 0%
Population Membrane Permeable-Phenotype (%) [1, 5]: 0%
Population Mitochondria Different-Phenotype (%) [1, 5]: 7.18% and 2.97%
Population Mitotic Cells (%) [1, 5]: 90.8% and 88.98%
Population Normal (%) [1, 5]: 100%
Population Pyknosed Nuclei (%) [1, 5]: 23.08% and 55.22%
Population Tubulin-Different-Phenotype (%) [1, 5]: 0.7% and 3.96%
Population Apoptotic (%) [1, 6]: 10.67% and 13.49%
Population Healthy Nuclei (%) [1, 6]: 62.01% and 40.13%
Population Hoechst High Intensity Objects (%) [1, 6]: 0%
Population Membrane Permeable-Phenotype (%) [1, 6]: 0% and 0.81%
Population Mitochondria Different-Phenotype (%) [1, 6]: 8.3% and 4.84%
Population Mitotic Cells (%) [1, 6]: 89.33% and 86.51%
Population Normal (%) [1, 6]: 100%
Population Pyknosed Nuclei (%) [1, 6]: 36.76% and 40.78%
Population Tubulin-Different-Phenotype (%) [1, 6]: 0% and 5.65%
Total Cell Count [1, 6]: 408 and 309
Population Fragmented Nuclei (%) [1, 7]: 6.3% and 3.02%
Population Healthy Nuclei (%) [1, 7]: 84.08% and 65.66%
Population Hoechst High Intensity Objects (%) [1, 7]: 0.14% and 0%
Population Membrane Permeable-Phenotype (%) [1, 7]: 0.33% and 1.15%
Population Mitochondria Different-Phenotype (%) [1, 7]: 5.35% and 6.9%
Population Mitotic Cells (%) [1, 7]: 94.96% and 79.52%
Population Normal (%) [1, 7]: 99.86% and 100%
Population Tubulin-Different-Phenotype (%) [1, 7]: 0.33% and 2.87%
Population Healthy Nuclei (%) [1, 8]: 78.62% and 47.53%
Population Hoechst High Intensity Objects (%) [1, 8]: 0%
Population Membrane Permeable-Phenotype (%) [1, 8]: 0.21% and 0.65%
Population Mitochondria Different-Phenotype (%) [1, 8]: 10.49% and 12.34%
Population Mitotic Cells (%) [1, 8]: 95.33% and 80.87%
Population Normal (%) [1, 8]: 100%
Population Pyknosed Nuclei (%) [1, 8]: 18.01% and 35.49%
Population Tubulin-Different-Phenotype (%) [1, 8]: 0.43% and 6.49%
Total Cell Count [1, 8]: 594 and 324
Population Apoptotic (%) [2, 3]: 4.44% and 12.9%
Population Fragmented Nuclei (%) [2, 3]: 10.26% and 3.93%
Population Healthy Nuclei (%) [2, 3]: 66.67% and 82.53%
Population Hoechst High Intensity Objects (%) [2, 3]: 0%
Population Membrane Permeable-Phenotype (%) [2, 3]: 4.62% and 1.06%
Population Mitochondria Different-Phenotype (%) [2, 3]: 10% and 6.88%
Population Mitotic Cells (%) [2, 3]: 95.56% and 87.1%
Population Normal (%) [2, 3]: 100%
Population Pyknosed Nuclei (%) [2, 3]: 23.08% and 13.54%
Population Tubulin-Different-Phenotype (%) [2, 3]: 11.54% and 14.81%
Total Cell Count [2, 3]: 195 and 229
Population Apoptotic (%) [2, 4]: 16.13% and 16.67%
Population Fragmented Nuclei (%) [2, 4]: 6.25% and 5.33%
Population Healthy Nuclei (%) [2, 4]: 78.85% and 82.38%
Population Hoechst High Intensity Objects (%) [2, 4]: 0%
Population Membrane Permeable-Phenotype (%) [2, 4]: 4.27% and 2.99%
Population Mitochondria Different-Phenotype (%) [2, 4]: 12.8% and 10.95%
Population Mitotic Cells (%) [2, 4]: 83.87% and 83.33%
Population Normal (%) [2, 4]: 100%
Population Pyknosed Nuclei (%) [2, 4]: 14.9% and 12.3%
Population Tubulin-Different-Phenotype (%) [2, 4]: 14.63% and 21.89%
Total Cell Count [2, 4]: 208 and 244
Population Fragmented Nuclei (%) [2, 5]: 8.57% and 3.9%
Population Healthy Nuclei (%) [2, 5]: 78.1% and 88.31%
Population Hoechst High Intensity Objects (%) [2, 5]: 0%
Population Membrane Permeable-Phenotype (%) [2, 5]: 2.44% and 0.98%
Population Mitochondria Different-Phenotype (%) [2, 5]: 4.88% and 3.43%
Population Mitotic Cells (%) [2, 5]: 82.14% and 94.44%
Population Normal (%) [2, 5]: 100%
Population Pyknosed Nuclei (%) [2, 5]: 13.33% and 7.79%
Population Tubulin-Different-Phenotype (%) [2, 5]: 7.32% and 10.29%
Total Cell Count [2, 5]: 210 and 231
Population Apoptotic (%) [2, 6]: 20% and 14.81%
Population Fragmented Nuclei (%) [2, 6]: 7.04% and 7.47%
Population Healthy Nuclei (%) [2, 6]: 85.43% and 81.33%
Population Hoechst High Intensity Objects (%) [2, 6]: 0%
Population Membrane Permeable-Phenotype (%) [2, 6]: 3.53% and 2.04%
